From ChEMBL document CHEMBL1123436, “Comparative toxicities and analgesic activities of three monomethylated analogues of acetaminophen” (J Med Chem, 1986)

Experiments:
Mus musculus [1] = organism: Mus musculus; experiment: Analgesic activity determined in mice using the Bradykinin-induced Writhing test; assay type: functional
In short: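 Male CD1 mice (15–20 g), test drug given orally 15 min before bradykinin ip (4 μg in 0.2 mL sterile water), then a second bradykinin injection (0.2 μg/0.1 mL) 15 min later. Writhing was scored over the next 10 min, with control groups of 10 mice. ED50 was derived by log-probit analysis from at least five doses, with 95% limits.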

Mus musculus [2] = experiment: (§1) Hepatotoxicity in Swiss-Webster Mice Caused by compound at 400 mg/kg (i.p.) dose; assay type: functional; settings: route intraperitoneal
In short: (§2)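 Male Swiss-Webster mice (20 g), groups of 10, were given a single ip dose of drug in saline with no pretreatment. Survivors were decapitated at 24 h and counted. Plasma ALT was measured, and liver sections (formalin-fixed, paraffin, H&E) were scored for necrosis severity in survivors. Values are means ± SE.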

Mus musculus [3] = experiment: (§3) Hepatotoxicity in Swiss-Webster Mice Caused by compound at 750 mg/kg (i.p.) dose; assay type: functional; settings: route intraperitoneal; in short: as §2
Mus musculus [4] = experiment: as §1; assay type: functional, organism-based; parameters: dose 400 mg/kg; in short: as §2
Mus musculus [5] = experiment: as §3; assay type: functional, organism-based; parameters: dose 750 mg/kg; in short: as §2
Mus musculus [6] = experiment: Hepatotoxicity in Swiss-Webster Mice Caused by compound at 400 mg/kg (i.p.) dose; 9/10; assay type: functional; settings: route intraperitoneal; in short: as §2
[7] = (§4) Hepatotoxicity in Swiss-Webster Mice Caused by compound at 400 mg/kg (i.p.) (phenobarbital pretreated animals)dose; assay type: functional, Mus musculus; settings: route intraperitoneal
In short: (§5)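 Male Swiss-Webster mice (20 g), groups of 10. Sodium phenobarbital (80 mg/kg ip) was given 72, 60, 48 and 24 h before drug, then drug ip in saline. At 24 h: survivors counted, plasma ALT measured, and H&E liver sections scored for necrosis in survivors. Values are means ± SE.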

Mus musculus [8] = experiment: as §4; assay type: functional, organism-based; parameters: dose 400 mg/kg; in short: as §5
[9] = (§6) Hepatotoxicity in Swiss-Webster Mice Caused by compound at 400 mg/kg (i.p.) (cobaltous chloride pretreated animals)dose; assay type: functional, Mus musculus; settings: route intraperitoneal
In short: (§7)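 Male Swiss-Webster mice (20 g), groups of 10. Cobaltous chloride (30 mg/kg ip) was given 48, 36, 24 and 12 h before drug, then drug ip in saline. At 24 h: survivors counted, plasma ALT measured, and H&E liver sections scored for necrosis in survivors. Values are means ± SE.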

Mus musculus [10] = experiment: Hepatotoxicity in Swiss-Webster Mice Caused by compound at 750 mg/kg (i.p.) dose; 4/10; assay type: functional; settings: route intraperitoneal; in short: as §2
Mus musculus [11] = experiment: Hepatotoxicity in Swiss-Webster Mice Caused by compound at 1000 mg/kg (i.p.) (pipernonyl butoxide pretreated animals)dose; assay type: functional, organism-based; parameters: dose 1000 mg/kg
In short: (§8)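 Male Swiss-Webster mice (20 g), groups of 10. Piperonyl butoxide (neat, single 1360 mg/kg ip dose) was given 30 min before drug, then drug ip in saline. At 24 h: survivors counted, plasma ALT measured, and H&E liver sections scored for necrosis in survivors. Values are means ± SE.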

Mus musculus [12] = experiment: Hepatotoxicity in Swiss-Webster Mice Caused by compound at 400 mg/kg (i.p.) (pipernonyl butoxide pretreated animals)dose; 9/10; assay type: functional; settings: route intraperitoneal; in short: as §8
Mus musculus [13] = experiment: as §6; assay type: functional, organism-based; parameters: dose 400 mg/kg; in short: as §7
[14] = Hepatotoxicity in Swiss-Webster Mice Caused by compound at 400 mg/kg (i.p.) (cobaltous chloride pretreated animals)dose; 8/10; assay type: functional, Mus musculus; settings: route intraperitoneal; in short: as §7
[15] = Hepatotoxicity in Swiss-Webster Mice Caused by compound at 400 mg/kg (i.p.) (phenobarbital pretreated animals)dose; 4/10; assay type: functional, Mus musculus; settings: route intraperitoneal; in short: as §5
Mus musculus [16] = experiment: Hepatotoxicity in Swiss-Webster Mice Caused by compound at 400 mg/kg (i.p.) (pipernonyl butoxide pretreated animals)dose; assay type: functional; settings: route intraperitoneal; in short: as §8

## CC(=O)Nc1ccc(O)c(C)c1
Mus musculus [1]
  ED50: 94.6 mg/kg
Mus musculus [2]
  Hepatic necrosis in survivors: 1
Mus musculus [3]
  Hepatic necrosis in survivors: 2.75
Mus musculus [4]
  Plasma ALT at 24 h: 1080 mU ml-1
Mus musculus [5]
  Plasma ALT at 24 h: 3250 mU ml-1
Mus musculus [6]
  Survivors at 24 h: 9
[7]
  Hepatic necrosis in survivors: 3.5
Mus musculus [8]
  Plasma ALT at 24 h: 5130 mU ml-1
[9]
  Hepatic necrosis in survivors: 0.56
Mus musculus [10]
  Survivors at 24 h: 4
Mus musculus [11]
  Plasma ALT at 24 h: 83 mU ml-1
Mus musculus [12]
  Survivors at 24 h: 9
Mus musculus [13]
  Plasma ALT at 24 h: 345 mU ml-1
[14]
  Survivors at 24 h: 8
[15]
  Survivors at 24 h: 4
Mus musculus [16]
  Hepatic necrosis in survivors: 0
